Measurements: ChEMBL document CHEMBL2176974, “A bactericidal guanidinomethyl biaryl that alters the dynamics of bacterial FtsZ polymerization” (J Med Chem, 2012)
In brackets after ≈: the same amount, converted by molar mass. Activity calls are given as the source filed them. The calls are words filed in the database; no cut-off is given here.

How the values were obtained:
[1] = test system: Enterococcus faecalis; test: Stimulation of Enterococcus faecalis FtsZ self-polymerization at 40 ug/mL by microtiter plate-based light scattering assay
Method in brief: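 Purified E. faecalis FtsZ (10 μM) mixed with compound (0–40 μg/mL) and 1 mM GTP in 50 mM Tris-HCl pH 7.4, 50 mM KCl, 2 mM magnesium acetate, 10 mM CaCl2. Polymerization followed continuously as light scattering (A340) at 25 °C over 400 min.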

[2] = test system: Enterococcus faecalis; test: microbe, parasite or virus in culture; format: functional; conditions: ATCC 51575, 24 h
[3] = test system: Enterococcus faecalis; test: microbe, parasite or virus in culture; format: functional; conditions: ATCC 19433, 24 h
[4] = test system: Staphylococcus aureus; test: microbe, parasite or virus in culture; format: functional; conditions: 8325-4, 24 h
[5] = test system: Staphylococcus aureus; test: microbe, parasite or virus in culture; format: functional; conditions: 8325-4, 24 h; remark: listed apart in the source
[6] = test system: Staphylococcus aureus; test: Antimicrobial activity against methicillin-resistant Staphylococcus aureus Mu3 incubated for 24 hrs by broth microdilution method; format: functional; conditions: Mu3, 24 h
[7] = test system: Staphylococcus aureus; test: microbe, parasite or virus in culture; format: functional; conditions: ATCC 49951, 24 h
[8] = test system: Staphylococcus aureus; test: microbe, parasite or virus in culture; format: functional; conditions: ATCC 33591, 24 h
[9] = molecular target: T1, Cell division protein FtsZ (Staphylococcus aureus) (UniProt P0A031); test: Stimulation of Staphylococcus aureus FtsZ self-polymerization at 40 ug/mL by microtiter plate-based light scattering assay
T1 sequence (whole entry): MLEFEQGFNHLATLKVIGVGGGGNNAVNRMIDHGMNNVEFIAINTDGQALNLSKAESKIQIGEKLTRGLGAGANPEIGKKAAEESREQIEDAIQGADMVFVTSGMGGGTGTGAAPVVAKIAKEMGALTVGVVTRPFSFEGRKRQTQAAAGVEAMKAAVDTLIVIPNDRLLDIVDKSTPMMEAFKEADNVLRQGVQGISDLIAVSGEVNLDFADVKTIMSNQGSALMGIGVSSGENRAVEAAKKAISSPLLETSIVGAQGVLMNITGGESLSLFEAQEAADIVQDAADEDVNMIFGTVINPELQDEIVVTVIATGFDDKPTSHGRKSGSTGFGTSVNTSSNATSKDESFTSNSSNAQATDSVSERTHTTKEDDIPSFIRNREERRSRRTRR

[10] = test system: Escherichia coli; test: Antimicrobial activity against Escherichia coli W4573 incubated for 24 hrs in broth followed by colony transfer to tryptic soy agar for further 24 hrs incubation; format: functional; conditions: W4573, 24 h
Method in brief: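 MBC: broth microdilution as for MIC (10⁵ CFU/mL, CAMH broth, 24 h, 37 °C). Aliquots from wells were then plated on tryptic soy agar and colonies counted after 24 h. MBC taken as the lowest concentration giving a 3-log CFU reduction.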

[11] = test system: Escherichia coli; test: Antimicrobial activity against Escherichia coli W4573 incubated for 24 hrs by broth microdilution method; format: functional; conditions: W4573, 24 h
Method in brief: (§1)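 CLSI broth microdilution. Log-phase bacteria at 10⁵ CFU/mL were exposed to 2-fold serial dilutions (64 to 0.016 μg/mL) in cation-adjusted Mueller-Hinton broth, 5% defibrinated sheep blood added for Streptococcus. Incubated aerobically 24 h at 37 °C. Growth read as OD600; MIC taken as the lowest concentration giving 90% growth inhibition.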

[12] = test system: Escherichia coli; test: Potency index, ratio of MBC to MIC for Escherichia coli W4573; format: functional
Method in brief: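 MBC/MIC ratio. MIC: CLSI broth microdilution, 10⁵ CFU/mL in CAMH broth, 24 h at 37 °C, OD600, 90% inhibition. MBC: well aliquots plated on tryptic soy agar, counted after 24 h, 3-log CFU reduction. Ratio 1–2 read as bactericidal, ≥8 as bacteriostatic.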

[13] = test system: Escherichia coli; test: Antimicrobial activity against ESBL producing Escherichia coli ATCC BAA-201 expressing TEM3 lactamase incubated for 24 hrs by broth microdilution method; format: functional; conditions: ATCC BAA-201, 24 h; method in brief: as §1
[14] = test system: Escherichia coli; test: Antimicrobial activity against Escherichia coli N43 expressing AcrAB efflux pump mutant incubated for 24 hrs by broth microdilution method; format: functional; conditions: N43, 24 h
[15] = molecular target: Tubulin beta chain (Sus scrofa) (UniProt P02554); test: Stimulation of MAP-rich pig beta-tubulin polymerization at 25 ug/mL by microtiter plate-based light scattering assay
Sequence of Tubulin beta chain (Sus scrofa) (P02554 whole entry): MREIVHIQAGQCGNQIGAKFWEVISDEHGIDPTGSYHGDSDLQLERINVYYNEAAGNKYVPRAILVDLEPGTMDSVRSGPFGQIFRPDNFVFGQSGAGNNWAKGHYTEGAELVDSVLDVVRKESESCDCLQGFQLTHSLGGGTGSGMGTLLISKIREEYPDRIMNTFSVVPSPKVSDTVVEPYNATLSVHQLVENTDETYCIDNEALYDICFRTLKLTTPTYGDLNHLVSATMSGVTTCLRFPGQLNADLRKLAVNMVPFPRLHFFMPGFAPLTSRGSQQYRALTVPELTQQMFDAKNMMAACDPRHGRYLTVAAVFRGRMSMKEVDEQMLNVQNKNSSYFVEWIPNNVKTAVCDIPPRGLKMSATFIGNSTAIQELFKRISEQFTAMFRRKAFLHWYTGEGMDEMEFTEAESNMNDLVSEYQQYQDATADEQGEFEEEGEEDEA
Method in brief: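 MAP-rich porcine tubulin (70% β-tubulin, 30% MAPs) at 2 mg/mL with 1 mM GTP. Buffer was 80 mM PIPES·NaOH pH 7.0, 2 mM MgCl₂, 1 mM EGTA. Light scattering was followed as A340 continuously at 37 °C for 60 min, against a DMSO vehicle.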

[16] = molecular target: T1, Cell division protein FtsZ (Staphylococcus aureus); test: Binding affinity to Staphylococcus aureus FtsZ expressed in Escherichia coli BL21 (DE3) by fluorescence anisotropy BoGTPgammaS competition assay
Method in brief: (§2)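 Competition with fluorescent BoGTPγS. BoGTPγS (1 μM final) was mixed with 5 μM FtsZ and compound or unlabeled GTP at 0–40 μM. Buffer was 50 mM Tris·HCl pH 7.4, 50 mM KCl, 2 mM magnesium acetate. After 5 min at 25 °C, anisotropy was read at excitation 488 nm and emission 510 nm, in triplicate and averaged.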

[17] = test system: Enterococcus faecalis; test: Binding affinity to Enterococcus faecalis FtsZ by fluorescence anisotropy BoGTPgammaS competition assay; method in brief: as §2
[18] = molecular target: T2, Cell division protein FtsZ (Escherichia coli K-12) (UniProt P0A9A6); test: Binding affinity to Escherichia coli FtsZ by fluorescence anisotropy BoGTPgammaS competition assay; method in brief: as §2
T2 sequence (whole entry): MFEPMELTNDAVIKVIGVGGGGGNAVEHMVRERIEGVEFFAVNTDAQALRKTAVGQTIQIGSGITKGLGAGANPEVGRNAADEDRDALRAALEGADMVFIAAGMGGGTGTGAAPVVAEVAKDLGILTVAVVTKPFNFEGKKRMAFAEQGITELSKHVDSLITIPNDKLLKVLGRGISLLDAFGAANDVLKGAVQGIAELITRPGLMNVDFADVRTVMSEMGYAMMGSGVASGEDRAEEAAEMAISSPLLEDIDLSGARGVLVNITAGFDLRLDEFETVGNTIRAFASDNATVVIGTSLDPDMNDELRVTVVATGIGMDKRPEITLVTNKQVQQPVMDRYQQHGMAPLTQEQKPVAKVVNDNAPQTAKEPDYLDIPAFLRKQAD

[19] = molecular target: T3, Cell division protein FtsZ (Escherichia coli K-12, UniProt P0A9A6); test: Binding affinity to Escherichia coli FtsZ at 25 degC by fluorescence anisotropy assay
T3 sequence (P0A9A6 whole entry): T2 sequence (whole entry)

[20] = molecular target: T4, Cell division protein FtsZ (Staphylococcus aureus, UniProt P0A031); test: Binding affinity to Staphylococcus aureus FtsZ expressed in Escherichia coli BL21 (DE3) at 25 degC by fluorescence anisotropy assay
T4 sequence (P0A031 whole entry): T1 sequence (whole entry)
Method in brief: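 Intrinsic compound fluorescence anisotropy. Compound at 5 μM was titrated with 0–25 μM FtsZ in 50 mM Tris·HCl pH 7.4, 50 mM KCl, 2 mM magnesium acetate. Samples were incubated 5 min at 25 °C, excited at 245 nm with emission at 318 nm, and G-corrected. Runs were in triplicate and averaged. Kd was obtained by nonlinear least-squares fit. SaFtsZ was expressed in E. coli BL21(DE3) and purified by ammonium sulfate, MonoQ and Superdex-200.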

[21] = molecular target: T2, Cell division protein FtsZ (Escherichia coli K-12); test: Stimulation of Escherichia coli FtsZ self-polymerization at 40 ug/mL by microtiter plate-based light scattering assay
[22] = Binding affinity to Enterococcus faecalis FtsZ at 25 degC by fluorescence anisotropy assay
[23] = test system: Staphylococcus aureus; test: Antimicrobial effect against 3x10^9 CFU/ml methicillin-sensitive Staphylococcus aureus 8325-4 at 4 to 32 times MIC assessed as incidence of colonies growth measured after 24 incubation by large inoculation approach based drug resistance detection method; format: functional, organism-based
Method in brief: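 Inoculum count checked on nonselective plates. Incubated at 37 °C and examined after 24 h and daily thereafter. Mutation frequency = colonies on selective plates / total bacteria plated.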

[24] = molecular target: Tubulin beta chain (Sus scrofa) (UniProt P02554); conditions: 10 ug/mL

Row | SMILES | MIC [2] [µg/mL] | MIC [3] [µg/mL] | MIC [5] [µg/mL] | MIC [6] [µg/mL] | MIC [7] [µg/mL] | MIC [8] [µg/mL] | Activity [9] | MIC [11] [µg/mL] | MIC [13] [µg/mL] | further results
1 | CN[C@H](CC(C)C)C(=O)N[C@H]1C(=O)N[C@@H](CC(N)=O)C(=O)N[C@H]2C(=O)N[C@H]3C(=O)N[C@H](C(=O)N[C@H](C(=O)O)c4cc(O)cc(O)c4-c4cc3ccc4O)[C@H](O)c3ccc(c(Cl)c3)Oc3cc2cc(c3O[C@@H]2O[C@H](CO)[C@@H](O)[C@H](O)[C@H]2O[C@H]2C[C@](C)(N)[C@H](O)[C@H](C)O2)Oc2ccc(cc2Cl)[C@H]1O.Cl [VANCOMYCIN HYDROCHLORIDE] | > 64 | 1 | – | – | – | – | – | – | – | Activity [1]: inactive; MBC [4]: 1 µg/mL
2 | CCC[C@@H]1C[C@@H](C(=O)N[C@@H]([C@H]2O[C@H](SC)[C@H](O)[C@@H](O)[C@H]2O)[C@H](C)Cl)N(C)C1.Cl [CLINDAMYCIN HYDROCHLORIDE] | > 64 | 2 | 0.031 | > 64 | 0.063 | > 64 | inactive | – | – | –
3 | NC[C@@H]1O[C@H](O[C@H]2[C@@H](O)[C@H](O[C@@H]3[C@@H](O)[C@H](N)C[C@H](N)[C@H]3O[C@H]3O[C@H](CN)[C@@H](O)[C@H](O)[C@H]3N)O[C@@H]2CO)[C@H](N)[C@@H](O)[C@@H]1O.O.O=S(=O)(O)O [NEOMYCIN TRISULFATE HYDRATE] | – | – | – | – | – | – | – | 1 | – | MBC [10]: 2 µg/mL; Ratio [12]: 2
4 | NCC[C@H](O)C(=O)N[C@@H]1C[C@H](N)[C@@H](O[C@H]2O[C@H](CN)[C@@H](O)[C@H](O)[C@H]2O)[C@H](O)[C@H]1O[C@H]1O[C@H](CO)[C@@H](O)[C@H](N)[C@H]1O.O=S(=O)(O)O | – | – | – | – | – | – | – | 2 | > 64 | MIC [14]: 1 µg/mL
5 | CC(=O)O[C@H]1C(=O)[C@@]2(C)[C@H]([C@H](OC(=O)c3ccccc3)[C@]3(O)C[C@H](OC(=O)[C@H](O)[C@@H](NC(=O)c4ccccc4)c4ccccc4)C(C)=C1C3(C)C)[C@]1(OC(C)=O)CO[C@@H]1C[C@@H]2O | – | – | – | – | – | – | – | – | – | Activity [15]: Active
6 | Nc1nc(=O)c2ncn([C@@H]3O[C@H](COP(=O)(O)OP(=O)(O)OP(=O)(O)O)[C@@H](O)C3O)c2[nH]1 (single isomer, unassigned) | – | – | – | – | – | – | – | – | – | Activity [16]: Dose-dependent effect; Activity [17]: Dose-dependent effect; Activity [18]: Dose-dependent effect
7 | CC(C)(C)c1ccc(-c2ccnc(CNC(=N)N)c2)cc1 | 64 (≈ 227 µM) | 32 (≈ 113 µM) | 8 (≈ 28.3 µM) | 8 (≈ 28.3 µM) | 8 (≈ 28.3 µM) | 16 (≈ 56.7 µM) | inactive | 64 (≈ 227 µM) | 64 (≈ 227 µM) | Kd [19]: Not Active; Kd [20]: Not Active; Activity [1]: inactive; Activity [21]: inactive; MIC [14]: 8 µg/mL (≈ 28.3 µM); Kd [22]: Not Active
8 | CC1(C)S[C@@H]2[C@H](NC(=O)[C@H](N)c3ccccc3)C(=O)N2[C@H]1C(=O)[O-].[Na+] [AMPICILLIN SODIUM] | – | – | – | – | – | – | – | 4 | > 64 | Activity [21]: inactive
9 | CO[C@H]1/C=C/O[C@@]2(C)Oc3c(C)c(O)c4c(O)c(c(/C=N/N5CCN(C)CC5)c(O)c4c3C2=O)NC(=O)/C(C)=C\C=C\[C@H](C)[C@H](O)[C@@H](C)[C@@H](O)[C@@H](C)[C@H](OC(C)=O)[C@@H]1C | – | – | – | – | – | – | – | – | – | Activity [23]: inactive
10 | Cc1onc(-c2ccccc2Cl)c1C(=O)N[C@@H]1C(=O)N2[C@@H]1SC(C)(C)[C@@H]2C(=O)[O-].[Na+] [OXACILLIN SODIUM SALT] | 64 | 8 | 0.063 | > 64 | 0.25 | > 64 | inactive | – | – | –
11 | CC[C@H]1OC(=O)[C@H](C)[C@@H](O[C@H]2C[C@@](C)(OC)[C@@H](O)[C@H](C)O2)[C@H](C)[C@@H](O[C@@H]2O[C@H](C)C[C@H](N(C)C)[C@H]2O)[C@](C)(O)C[C@@H](C)C(=O)[C@H](C)[C@@H](O)[C@]1(C)O [ERYTHROMYCIN] | > 64 | 1 (≈ 1.36 µM) | 0.125 (≈ 0.17 µM) | > 64 | 0.25 (≈ 0.341 µM) | > 64 | – | – | – | MBC [4]: 32 µg/mL (≈ 43.6 µM)
12 | CC(C)(C)c1ccc(-c2cc(CNC(=N)N)ncn2)cc1 | > 64 | > 64 | 64 (≈ 226 µM) | 32 (≈ 113 µM) | 32 (≈ 113 µM) | 64 (≈ 226 µM) | inactive | > 64 | > 64 | Kd [19]: Not Active; Kd [20]: Not Active; Activity [1]: inactive; Activity [21]: inactive; MIC [14]: 32 µg/mL (≈ 113 µM); Kd [22]: Not Active
13 | COC(=O)Nc1nc2cc(C(=O)c3cccs3)ccc2[nH]1 | – | – | – | – | – | – | – | – | – | inhibition [24]: Active
